{"source": "ChEMBL document CHEMBL1142651", "about": "“Design and synthesis of conformationally constrained Grb2 SH2 domain binding peptides employing alpha-methylphenylalanyl based phosphotyrosyl mimetics” (J Med Chem, 2005)", "key": {"[1]": {"target": "T1, Growth factor receptor-bound protein 2 (Homo sapiens, UniProt P62993)", "test": "In vitro relative association value for growth factor receptor bound protein 2 SH2 domain from human breast cancer cells", "assay_type": "cell-based", "settings": "Cancer cell lines"}, "[2]": {"target": "T1, Growth factor receptor-bound protein 2", "test": "In vitro binding affinity for growth factor receptor bound protein 2 SH2 domain from human breast cancer cells", "assay_type": "cell-based, Cancer cell lines", "how_it_was_run": "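SPR: Grb2 SH2 protein (b-Grb2) amine-coupled to CM5 dextran chip at 2500-5000 RU. Ligands 1.25-1500 nM in PBS pH 7.4 running buffer, injected at 25 °C in increasing order, in duplicate, 1 min association, 3 min dissociation, no regeneration. Double-referenced against a blank surface and buffer injections. KD from global fit (1:1 or heterogeneity model) of at least four independent data sets.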"}, "[3]": {"target": "T1, Growth factor receptor-bound protein 2", "test": "In vitro dissociation rate constant for growth factor receptor bound protein 2 SH2 domain from human breast cancer cells", "settings": "cancer cell lines"}}, "note": "“And” between values parts separate entries of the source, which are not always exact repeats. Equal values may be shown once.", "data": [{"molecule": "C[C@@]1(Cc2ccc(P(=O)(O)O)cc2)NC(=O)CC(c2ccc(CP(=O)(O)O)cc2)/C=C/C[C@@H](Cc2cccc3ccccc23)CNC(=O)[C@H](CC(N)=O)NC1=O", "note": "(stereo in doubt; 10A) [listing 1 of 2 here]", "values": [{"measurement": "Ka", "setting": "[1]", "result": "6.5e+06 1/M·1/S"}]}, {"molecule": "C[C@@]1(Cc2ccc(P(=O)(O)O)cc2)NC(=O)CC(c2ccc(CP(=O)(O)O)cc2)/C=C/C[C@@H](Cc2cccc3ccccc23)CNC(=O)[C@H](CC(N)=O)NC1=O", "note": "(stereo in doubt; 10A) [listing 2 of 2 here]", "values": [{"measurement": "Kd", "setting": "[2]", "result": 0.097, "unit": "nM"}, {"measurement": "koff", "setting": "[3]", "result": 0.00063, "unit": "s⁻¹"}]}, {"molecule": "C[C@@]1(Cc2ccc(P(=O)(O)O)cc2)NC(=O)CC(c2ccc(CP(=O)(O)O)cc2)/C=C/C[C@@H](Cc2cccc3ccccc23)CNC(=O)[C@H](CC(N)=O)NC1=O", "note": "(stereo in doubt; 10B) [listing 1 of 2 here]", "values": [{"measurement": "Ka", "setting": "[1]", "result": "230000 1/M·1/S"}]}, {"molecule": "C[C@@]1(Cc2ccc(P(=O)(O)O)cc2)NC(=O)CC(c2ccc(CP(=O)(O)O)cc2)/C=C/C[C@@H](Cc2cccc3ccccc23)CNC(=O)[C@H](CC(N)=O)NC1=O", "note": "(stereo in doubt; 10B) [listing 2 of 2 here]", "values": [{"measurement": "Kd", "setting": "[2]", "result": 72, "unit": "nM"}, {"measurement": "koff", "setting": "[3]", "result": 0.018, "unit": "s⁻¹"}]}, {"molecule": "C[C@@]1(Cc2ccc(P(=O)(O)O)cc2)NC(=O)CC(c2ccc(CP(=O)(O)O)cc2)/C=C/C[C@@H](Cc2cccc3ccccc23)CNC(=O)[C@H](CC(N)=O)NC1=O", "note": "(stereo in doubt; 10)", "values": [{"measurement": "Kd", "setting": "[2]", "result": "2.28 nM and 4.3 nM"}]}]}
